pIC50: −log10 of the molar value. Active and inactive are the calls of the source. The calls are words filed in the database; no cut-off is given here.
Experiments:
[1] = test system: STS-26T; test: Growth inhibition of human STS-26T cells at 1 to 5 uM after 24 hrs; format: functional, cell-based
Outline: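 STS-26T cultures were plated in medium with 5% FBS and dosed about 24 h later at 1, 3 or 5 µM, alone or with 1 µM lovastatin, against a DMSO vehicle. Cells were harvested at various times by trypsinization and counted with a hemocytometer; viability was judged by trypan blue exclusion. Values are means ± SD of three culture dishes.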

[2] = Cell cycle arrest in human STS-26T cells assessed as accumulation in S phase at 1 uM after 24 hrs; format: functional, cell-based
Outline: (§1)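 STS-26T cells were grown in RPMI-1640 with 5% FBS and penicillin/streptomycin at 37 °C under 5% CO2. About 24 h after plating, cells were treated with 1 µM compound, alone or with 1 µM lovastatin, against a DMSO control. After 24 h, DNA content was read by flow cytometry (at least 10^4 events). G1, S and G2/M percentages of the nonapoptotic population came from histogram fitting.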

[3] = Apoptosis in human STS-26T cells at 1 uM after 24 hrs; format: functional
[4] = Cell cycle arrest in human STS-26T cells assessed as accumulation in G2/M phase at 1 uM after 24 hrs; format: functional, cell-based; outline: as §1
[5] = Cell cycle arrest in human STS-26T cells assessed as accumulation in G1 phase at 1 uM after 24 hrs; format: functional, cell-based; outline: as §1
[6] = target: Protein farnesyltransferase (Rattus norvegicus); test: Inhibition of farnesyltransferase assessed as farnesylation of Dansyl-GCVLS peptide

With CC(C)=CCC/C(C)=C/CC/C(=C/COP(=O)(OCc1ccc([N+](=O)[O-])o1)N(C)CCCCCl)CC=C(C)C (centres undefined) the Activity [1] was “inactive”.

For C=CC/C(=C\COP(=O)(OCc1ccc([N+](=O)[O-])o1)N(C)CCCCCl)CC/C=C(\C)CCC=C(C)C (centres undefined), the Activity [2] was 40%, the Activity [3] was 0.5% and the Activity [4] was 12%. The Activity [1] was “inactive” and the Activity [5] was 48%.

For C=CC/C(=C\COP(=O)(O)O)CC/C=C(\C)CCC=C(C)C, the pIC50 [6] was 7.89.

With CC(C)=CCC/C(C)=C/CC/C(=C/COP(=O)(O)O)CC=C(C)C the pIC50 [6] was 5.30.

Compound CC[C@H](C)C(=O)O[C@H]1C[C@@H](C)C=C2C=C[C@H](C)[C@H](CC[C@@H]3C[C@@H](O)CC(=O)O3)[C@H]21 [LOVASTATIN] has an Activity [2] of 37%, an Activity [3] of 0.3% and an Activity [4] of 10%. The Activity [5] was 53%.

With CC(C)=CCC/C(C)=C/CC/C(=C/COP(=O)(OCc1ccc([N+](=O)[O-])o1)N(C)CCCCCl)C(C)(C)C (centres undefined) the Activity [1] was “inactive”.

In the case of CC(C)=CCC/C(C)=C/CC/C(=C/COP(=O)(O)O)C(C)(C)C, the pIC50 [6] was 7.80.
